Calls of active or inactive are those of the source. No cut-off for these calls is given here.
What was measured:
Trypanosoma cruzi [1] = assay: Antitrypanosomal activity against Trypanosoma cruzi Arequipa trypomastigotes infected in BALB/c mouse assessed as reduction in parasitemia level in heart measured during acute phase (days 0 to 40 post infection) at 50 to 100 mg/kg, po dosed on alternating days (7 to 15 days post infection) by PCR analysis; format: functional, organism-based; settings: dose 50-100 mg/kg
[2] = Genotoxicity in Salmonella typhimurium TA98 at 0.03 to 2.25 ug/plate incubated for 48 hrs in absence of liver S9 fraction by Ames test; format: toxicity; settings: salmonella enterica subsp. enterica serovar typhimurium, s9, 48 h
In short: (§1)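 Preincubation Ames assay. […] Top agar with trace histidine/biotin (0.05 mM each) was added and poured onto glucose minimal agar. Plates were incubated 48 h at 37 °C and His+ revertants counted. DMSO was the negative control, with strain-appropriate positive controls. Technical triplicates.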

Trypanosoma cruzi [3] = assay: Antitrypanosomal activity against Trypanosoma cruzi SN3 trypomastigote froms infected in mouse blood incubated for 24 hrs by Neubauer chamber based assay; format: functional, organism-based
In short: (§2)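 Mouse blood taken at peak parasitemia (day 7) was diluted with uninfected blood to 4×10^6 trypomastigotes/mL, then 1:2 in RPMI 1640. Drugs from DMSO stocks were added at 1, 10, 25, 50 and 100 µM and incubated 24 h at 4–8 °C. Parasites were counted in a Neubauer chamber in triplicate. IC50 was calculated versus control.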

Trypanosoma cruzi [4] = assay: Antitrypanosomal activity against Trypanosoma cruzi SN3 amastigote forms infected in African green monkey Vero cells incubated for 72 hrs by Giemsa staining based micrscopy; format: functional, organism-based
In short: (§3)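 Vero cells (RPMI, 10% inactivated FBS, 37 °C, 5% CO2) were seeded at 1×10^4/well on coverslips and cultured 2 days. They were infected 24 h with metacyclic forms at 10:1. After washing off free parasites, drugs were added at 0.1–100 µM for 72 h. Slides were methanol-fixed and Giemsa-stained; amastigotes were counted in 200 host cells versus untreated. IC50 was calculated.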

[5] = Genotoxicity in Salmonella typhimurium TA98 at 0.03 to 2.25 ug/plate incubated for 48 hrs in presence of liver S9 fraction by Ames test; format: toxicity, subcellular; settings: salmonella enterica subsp. enterica serovar typhimurium, s9, 48 h; in short: as §1
Trypanosoma cruzi [6] = assay: Antitrypanosomal activity against Trypanosoma cruzi Arequipa trypomastigotes infected in BALB/c mouse assessed as reduction in mouse mortality measured during acute phase (days 0 to 40 post infection) at 50 to 100 mg/kg, po dosed on alternating days (7 to 15 days post infection); format: functional, organism-based; settings: dose 50-100 mg/kg
[7] = Genotoxicity in Salmonella typhimurium TA100 at 0.03 to 2.25 ug/plate incubated for 48 hrs in presence of liver S9 fraction by Ames test; format: toxicity, subcellular; settings: salmonella enterica subsp. enterica serovar typhimurium, s9, 48 h; in short: as §1
Trypanosoma cruzi [8] = assay: (§4) Antitrypanosomal activity against Trypanosoma cruzi Arequipa trypomastigotes infected in BALB/c mouse assessed as reduction in parasitemia level in lung measured during acute phase (days 0 to 40 post infection) at 100 mg/kg, po dosed on alternating days (7 to 15 days post infection) by PCR analysis; format: functional, organism-based
[9] = Inhibition of Trypanosoma cruzi Arequipa Fe-SOD by NBT dye based spectrophotometry
In short: (§5)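 Fe-SOD source: Arequipa epimastigote homogenate (STE buffer pH 7.8, sonication, centrifugation, supernatant; protein by Bradford); CuZn-SOD was commercial human erythrocyte enzyme. Activity was measured as NBT reduction by superoxide in 50 mM potassium phosphate pH 7.8, with compounds at 5 concentrations (1–100 µM). A560 was read before and after 10 min under lamp light with stirring. Three rate determinations; Newman–Keuls test.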

Trypanosoma cruzi [10] = assay: Antitrypanosomal activity against Trypanosoma cruzi Tulahuen amastigote forms infected in African green monkey Vero cells incubated for 72 hrs by Giemsa staining based micrscopy; format: functional, organism-based; in short: as §3
Trypanosoma cruzi [11] = assay: Antitrypanosomal activity against Trypanosoma cruzi Arequipa trypomastigote froms infected in mouse blood incubated for 24 hrs by Neubauer chamber based assay; format: functional, organism-based; in short: as §2
Trypanosoma cruzi [12] = assay: Antitrypanosomal activity against Trypanosoma cruzi Arequipa trypomastigotes infected in BALB/c mouse assessed as reduction in splenomegaly by measuring weight percent of spleens […] at 50 mg/kg, po dosed on alternating days (7 to 15 days post infection) by PCR analysis (reference value: 1.603%); format: functional; parameters: scale not given: the % may be the effect or the level left
[13] = Genotoxicity in Salmonella typhimurium TA100 at 0.03 to 2.25 ug/plate incubated for 48 hrs in absence of liver S9 fraction by Ames test; format: toxicity; settings: salmonella enterica subsp. enterica serovar typhimurium, s9, 48 h; in short: as §1
Trypanosoma cruzi [14] = assay: Antitrypanosomal activity against Trypanosoma cruzi Tulahuen trypomastigote froms infected in mouse blood incubated for 24 hrs by Neubauer chamber based assay; format: functional, organism-based; in short: as §2
Trypanosoma cruzi [15] = assay: as §4, with “bone marrow” for “lung”; format: functional, organism-based
Trypanosoma cruzi [16] = assay: Antitrypanosomal activity against Trypanosoma cruzi SN3 epimastigote forms incubated for 72 hrs by hemocytometry; format: functional, organism-based; settings: SN3, 72 h
In short: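 Epimastigotes grown in MTL medium with 10% inactivated FBS at 28 °C. Compounds were dissolved in DMSO (0.01% v/v) and added at 0.1–100 µM for 72 h. Parasites were counted in a Neubauer chamber. IC50 (50% growth inhibition) was derived by linear regression of Kc values. Values are averages of four determinations.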

Trypanosoma cruzi [17] = assay: Antitrypanosomal activity against Trypanosoma cruzi Arequipa trypomastigotes infected in BALB/c mouse assessed as reduction in parasitemia measured during acute phase (days 0 to 40 post infection) at 50 to 100 mg/kg, po dosed on alternating days (7 to 15 days post infection); format: functional, organism-based; settings: dose 50-100 mg/kg
In short: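 Female BALB/c mice (8–10 weeks, 25–30 g; groups of six) were infected i.p. with 5×10^5 Arequipa blood trypomastigotes. Dosing was oral, 50 or 100 mg/kg/day, on 5 alternating days (days 7–15 pi), alongside untreated and reference-drug groups. Parasitemia was counted in 5 µL mandibular-vein blood by Neubauer chamber through day 40 pi. Data are means ± SD of six mice.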

Trypanosoma cruzi [18] = assay: Antitrypanosomal activity against Trypanosoma cruzi Arequipa amastigote forms infected in African green monkey Vero cells incubated for 72 hrs by Giemsa staining based micrscopy; format: functional, organism-based; in short: as §3
Trypanosoma cruzi [19] = assay: as §4, with “esophagus” for “lung”; format: functional, organism-based
Trypanosoma cruzi [20] = assay: Antitrypanosomal activity against Trypanosoma cruzi infected in African green monkey Vero cells assessed as reduction in number of trypomastigotes measured up to 10 days by Giemsa staining based hemocytometry; format: functional; settings: time day <=10
In short: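 Vero cells infected with metacyclic forms (10:1) were exposed to one concentration per compound immediately after infection for 12 h at 37 °C, 5% CO2. After washing, cultures were kept 10 days with fresh medium every 48 h. Every 48 h, % infected cells and amastigotes per infected cell (200 Giemsa-stained cells) and medium trypomastigotes (Neubauer) were scored. Means of three experiments.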

[21] = Genotoxicity in Salmonella typhimurium TA1535 at 0.03 to 2.25 ug/plate incubated for 48 hrs in absence of liver S9 fraction by Ames test; format: toxicity; settings: salmonella enterica subsp. enterica serovar typhimurium, s9, 48 h; in short: as §1
[22] = target: Superoxide dismutase [Cu-Zn] (Homo sapiens, UniProt P00441); assay: Inhibition of human erythrocyte CuZn-SOD by NBT dye based spectrophotometry; in short: as §5
Trypanosoma cruzi [23] = assay: Antitrypanosomal activity against Trypanosoma cruzi Arequipa trypomastigotes infected in BALB/c mouse assessed as parasitemia re-activation level measured during chronic phase ( day 90 post infection) at 100 mg/kg, po dosed on alternating days (7 to 15 days post infection) relative to acute phase infection (reference value: […]%); format: functional
Trypanosoma cruzi [24] = assay: Antitrypanosomal activity against Trypanosoma cruzi Arequipa trypomastigotes infected in BALB/c mouse assessed as reduction in parasitemia level in brain measured during acute phase (days 0 to 40 post infection) at 100 mg/kg, po dosed on alternating days (7 to 15 days post infection) by PCR analysis; format: functional, organism-based

Sequence of Superoxide dismutase [Cu-Zn] (P00441 whole entry): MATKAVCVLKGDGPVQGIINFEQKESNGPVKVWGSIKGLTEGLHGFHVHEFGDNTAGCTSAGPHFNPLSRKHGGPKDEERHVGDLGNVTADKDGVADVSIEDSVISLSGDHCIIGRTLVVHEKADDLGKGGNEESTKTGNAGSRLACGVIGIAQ

In the case of `O=C(CCN1CCN(c2ccc(F)cc2)CC1)c1csc2ccc(F)cc12`, the Activity (Trypanosoma cruzi [1]) is reported as “Active”, the Activity [2] is reported as “Non-Toxic” and the IC50 (Trypanosoma cruzi [3]) is reported as 5.1 µM. The IC50 (Trypanosoma cruzi [4]) was 7.9 µM, the Activity [5] was “Non-Toxic” and the Activity (Trypanosoma cruzi [6]) was “Active”. The Activity [7] was “Non-Toxic”, the Activity (Trypanosoma cruzi [8]) was “Active” and the IC50 [9] was 16.8 µM. For the same molecule, the IC50 (Trypanosoma cruzi [10]) was 4.9 µM, the IC50 (Trypanosoma cruzi [11]) was 0.3 µM and the Activity (Trypanosoma cruzi [12]) was 1.061%. The Activity [13] was “Non-Toxic”, the IC50 (Trypanosoma cruzi [14]) was 1.9 µM and the Activity (Trypanosoma cruzi [15]) was “Active”. The IC50 (Trypanosoma cruzi [16]) was 12.3 µM, the Activity (Trypanosoma cruzi [17]) was “Active” and the IC50 (Trypanosoma cruzi [18]) was 12.7 µM. For the same molecule, the Activity (Trypanosoma cruzi [19]) was “Active”, the “inhibition (INH)” value (Trypanosoma cruzi [20]) was 47% and the Activity [21] was “Non-Toxic”. The IC50 [22] was 215 µM, the Activity (Trypanosoma cruzi [23]) was 0% and the Activity (Trypanosoma cruzi [24]) was “Active”.
With `O=C(CCN1CCN(c2ccc(C(F)(F)F)cc2)CC1)c1csc2ccc(F)cc12` the Activity (Trypanosoma cruzi [1]) was “Active”, the Activity [2] was “Non-Toxic” and the IC50 (Trypanosoma cruzi [3]) was 6.6 µM. The IC50 (Trypanosoma cruzi [4]) was 8.7 µM, the Activity [5] was “Non-Toxic” and the Activity (Trypanosoma cruzi [6]) was “Active”. For the same molecule, the Activity [7] was “Non-Toxic”, the Activity (Trypanosoma cruzi [8]) was “Active” and the IC50 [9] was 102 µM. For the same molecule, the IC50 (Trypanosoma cruzi [10]) was 25.8 µM, the IC50 (Trypanosoma cruzi [11]) was 13.9 µM and the Activity (Trypanosoma cruzi [12]) was 1.621%. The Activity [13] was “Non-Toxic”, the IC50 (Trypanosoma cruzi [14]) was 45.8 µM and the Activity (Trypanosoma cruzi [15]) was “Active”. For the same molecule, the IC50 (Trypanosoma cruzi [16]) was 10.1 µM, the Activity (Trypanosoma cruzi [17]) was “Active” and the IC50 (Trypanosoma cruzi [18]) was 27.9 µM. The Activity (Trypanosoma cruzi [19]) was “Active”, the “inhibition (INH)” value (Trypanosoma cruzi [20]) was 68% and the Activity [21] was “Non-Toxic”. For the same molecule, the IC50 [22] was 206 µM, the Activity (Trypanosoma cruzi [23]) was 0% and the Activity (Trypanosoma cruzi [24]) was “Active”.

Reference: ChEMBL document CHEMBL4680103, “In Vitro and in Vivo Anti-Trypanosoma cruzi Activity of New Arylamine Mannich Base-Type Derivatives” (J Med Chem, 2016)
